ChEMBL document CHEMBL2029259, “Design, synthesis, and biological evaluation of novel conformationally constrained inhibitors targeting epidermal growth factor receptor threonine⁷⁹⁰ → methionine⁷⁹⁰ mutant” (J Med Chem, 2012)
Active and inactive are the calls of the source. No cut-off for these calls is given here.

Key:
[1] = biological target: T1, Epidermal growth factor receptor (Homo sapiens, UniProt P00533); assay: Inhibition of EGFR after 1.5 hr by FRET assay
[2] = biological target: T2, Epidermal growth factor receptor (Homo sapiens, UniProt P00533, T790M); assay: Inhibition of EGFR T790M mutant after 1.5 hr by FRET assay; type: protein assay
[3] = biological target: T3, Epidermal growth factor receptor (Homo sapiens, UniProt P00533, L858R); assay: Inhibition of EGFR L858R mutant after 1.5 hr by FRET assay; type: protein assay
[4] = biological target: T4, Epidermal growth factor receptor (Homo sapiens, UniProt P00533, L861Q); assay: Inhibition of EGFR L861Q mutant after 1.5 hr by FRET assay; type: protein assay
[5] = biological target: T5, Epidermal growth factor receptor (Homo sapiens, UniProt P00533, L858R/T790M); assay: Inhibition of EGFR L858R/T790M mutant after 1.5 hr by FRET assay; type: protein assay
[6] = biological target: Cytoplasmic tyrosine-protein kinase BMX (Homo sapiens) (UniProt P51813); assay: Binding affinity to BMX
In short: (§1)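 Ambit KINOMEscan binding assay. Binding for 1 h at r.t. Unbound kinase captured on immobilized affinity ligand and quantified by qPCR.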

[7] = biological target: Tyrosine-protein kinase JAK3 (Homo sapiens) (UniProt P52333); assay: Binding affinity to JAK3; in short: as §1
[8] = test system: Mast/stem cell growth factor receptor Kit (Homo sapiens), P10721 [V559D]; assay: Binding affinity to KIT V559D mutant; in short: as §1
[9] = biological target: Tyrosine-protein kinase Lck (Homo sapiens) (UniProt P06239); assay: Binding affinity to LCK; in short: as §1
[10] = biological target: Mitogen-activated protein kinase kinase kinase 15 (Homo sapiens) (UniProt Q6ZN16); assay: Binding affinity to MAP3K15; in short: as §1
[11] = biological target: Platelet-derived growth factor receptor beta (Homo sapiens) (UniProt P09619); assay: Binding affinity to PDGFRbeta; in short: as §1
[12] = biological target: Tyrosine-protein kinase Tec (Homo sapiens) (UniProt P42680); assay: Binding affinity to TEC; in short: as §1
[13] = biological target: Activated CDC42 kinase 1 (Homo sapiens) (UniProt Q07912); assay: Binding affinity to TNK2; in short: as §1
A549 = assay: Antiproliferative activity against human A549 cells expressing wild type EGFR coexpressing k-Ras mutant after 72 hrs by MTS assay; conditions: A549, 72 h
[14] = Antiproliferative activity against human HL7702 cells expressing wilt type EGFR after 72 hrs by MTS assay; conditions: L02, 72 h
HCC827 [15] = assay: Induction of Cell cycle arrest in human HCC827 cells harboring EGFR del E746-A750 mutant assessed as G1 phase cells after 24 hrs by flow cytometry assay; type: functional, cell-based
In short: (§2)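 Cells in six-well plates serum-starved 24 h to synchronize in G0−G1, then treated at indicated concentrations for 24 h. Lightly trypsinized and cell-cycle distribution analysed by flow cytometry.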

NCI-H1975 [16] = assay: Induction of Cell cycle arrest in human NCI-H1975 cells harboring EGFR L858R/T790M mutant assessed as G1 phase cells after 24 hrs by flow cytometry assay; type: functional, cell-based; in short: as §2
NCI-H1975 [17] = assay: Antiproliferative activity against human NCI-H1975 cells harboring EGFR L858R/T790M mutant assessed as inhibition of colony formation after 9 days by crystal violet staining; type: functional, cell-based
In short: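 H1975 cells seeded at 500 cells per 6-cm dish and grown 24 h, then treated at 0.1 to 10 nM. Medium with compound replaced every 3 days. After 9 days, fixed with 4% formaldehyde and stained with 0.2% crystal violet.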

[18] = Cytotoxicity against human HLF1 cells after 72 hrs by MTS assay; type: cell-based; conditions: hlf1, 72 h
In short: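 MTS proliferation read-out at 490 nm after 72 h exposure, cell number set to give absorbance 1.3−2.2. Six concentrations, 0.1 nM to 10 μM, at least six parallels each, repeated at least four times. IC50 from nonlinear sigmoidal dose−response fit.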

HCC827 [19] = assay: Induction of apoptosis in human HCC827 cells harboring EGFR del E746-A750 mutant after 48 hrs by flow cytometry assay
NCI-H1975 [20] = assay: Induction of apoptosis in human NCI-H1975 cells harboring EGFR L858R/T790M mutant after 48 hrs by flow cytometry assay
[21] = biological target: T1, Epidermal growth factor receptor; assay: Binding affinity to EGFR
[22] = biological target: T2, Epidermal growth factor receptor; assay: Binding affinity to EGFR T790M mutant
[23] = biological target: T3, Epidermal growth factor receptor; assay: Binding affinity to EGFR L858R mutant
[24] = biological target: T4, Epidermal growth factor receptor; assay: Binding affinity to EGFR L861Q mutant
[25] = biological target: T5, Epidermal growth factor receptor; assay: Binding affinity to EGFR L858R/T790M mutant
[26] = biological target: Tyrosine-protein kinase Blk (Homo sapiens) (UniProt P51451); assay: Binding affinity to BLK at 100 nM
[27] = biological target: Tyrosine-protein kinase BTK (Homo sapiens) (UniProt Q06187); assay: Binding affinity to BTK at 100 nM
[28] = biological target: Receptor tyrosine-protein kinase erbB-2 (Homo sapiens) (UniProt P04626); assay: Binding affinity to ErbB2 at 100 nM
[29] = biological target: Receptor tyrosine-protein kinase erbB-4 (Homo sapiens) (UniProt Q15303); assay: Binding affinity to ErbB4 at 100 nM
[30] = biological target: Cyclin-G-associated kinase (Homo sapiens) (UniProt O14976); assay: Binding affinity to GAK at 100 nM
[31] = biological target: Tyrosine-protein kinase TXK (Homo sapiens) (UniProt P42681); assay: Binding affinity to TXK at 100 nM
NCI-H1975 [32] = assay: Antitumor activity against human NCI-H1975 cells xenografted in SCID mouse at 10 mg/kg, po administered qd for 14 days relative to control; type: functional, organism-based; parameters: dose 10 mg/kg
In short: (§3)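 Six-week-old SCID mice inoculated s.c. in the right flank with H1975 cells (2 × 10⁶/mouse). At mean tumour volume 380−420 mm³ (10−12 days), randomized n = 6/group. Oral dosing daily for 14 days, 0.1 mL/20 g, vehicle as control. Tumours measured every other day by caliper, volume = W²(L/2). Body weight monitored. Significance p < 0.05 versus vehicle.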

NCI-H1975 [33] = assay: Antitumor activity against human NCI-H1975 cells xenografted in SCID mouse at 30 mg/kg, po administered qd for 14 days relative to control; type: functional, organism-based; parameters: dose 30 mg/kg; in short: as §3
[34] = Toxicity in SCID mouse assessed as mortality at 10 mg/kg, po administered qd for 14 days relative to control; type: organism-based; parameters: dose 10 mg/kg, route oral; conditions: in vivo, read-out: Activity
In short: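 Six-week-old SCID mice bearing subcutaneous H1975 NSCLC xenografts (2 × 10⁶ cells, right flank) were randomized at 380−420 mm³ average tumour volume (10−12 days post implantation), n = 6/group. They were dosed orally once daily for 14 days with vehicle or compound (10 or 30 mg/kg; 0.1 mL/20 g body weight). Mortality and body weight were tracked during treatment against vehicle controls.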

Mus musculus = assay: Toxicity in SCID mouse assessed as weight loss at 10 mg/kg, po administered qd for 14 days relative to control; type: organism-based; parameters: dose 10 mg/kg, route oral; conditions: in vivo, 336 h; in short: as §3

T4 sequence (P00533 25-1210 L861Q limits assumed): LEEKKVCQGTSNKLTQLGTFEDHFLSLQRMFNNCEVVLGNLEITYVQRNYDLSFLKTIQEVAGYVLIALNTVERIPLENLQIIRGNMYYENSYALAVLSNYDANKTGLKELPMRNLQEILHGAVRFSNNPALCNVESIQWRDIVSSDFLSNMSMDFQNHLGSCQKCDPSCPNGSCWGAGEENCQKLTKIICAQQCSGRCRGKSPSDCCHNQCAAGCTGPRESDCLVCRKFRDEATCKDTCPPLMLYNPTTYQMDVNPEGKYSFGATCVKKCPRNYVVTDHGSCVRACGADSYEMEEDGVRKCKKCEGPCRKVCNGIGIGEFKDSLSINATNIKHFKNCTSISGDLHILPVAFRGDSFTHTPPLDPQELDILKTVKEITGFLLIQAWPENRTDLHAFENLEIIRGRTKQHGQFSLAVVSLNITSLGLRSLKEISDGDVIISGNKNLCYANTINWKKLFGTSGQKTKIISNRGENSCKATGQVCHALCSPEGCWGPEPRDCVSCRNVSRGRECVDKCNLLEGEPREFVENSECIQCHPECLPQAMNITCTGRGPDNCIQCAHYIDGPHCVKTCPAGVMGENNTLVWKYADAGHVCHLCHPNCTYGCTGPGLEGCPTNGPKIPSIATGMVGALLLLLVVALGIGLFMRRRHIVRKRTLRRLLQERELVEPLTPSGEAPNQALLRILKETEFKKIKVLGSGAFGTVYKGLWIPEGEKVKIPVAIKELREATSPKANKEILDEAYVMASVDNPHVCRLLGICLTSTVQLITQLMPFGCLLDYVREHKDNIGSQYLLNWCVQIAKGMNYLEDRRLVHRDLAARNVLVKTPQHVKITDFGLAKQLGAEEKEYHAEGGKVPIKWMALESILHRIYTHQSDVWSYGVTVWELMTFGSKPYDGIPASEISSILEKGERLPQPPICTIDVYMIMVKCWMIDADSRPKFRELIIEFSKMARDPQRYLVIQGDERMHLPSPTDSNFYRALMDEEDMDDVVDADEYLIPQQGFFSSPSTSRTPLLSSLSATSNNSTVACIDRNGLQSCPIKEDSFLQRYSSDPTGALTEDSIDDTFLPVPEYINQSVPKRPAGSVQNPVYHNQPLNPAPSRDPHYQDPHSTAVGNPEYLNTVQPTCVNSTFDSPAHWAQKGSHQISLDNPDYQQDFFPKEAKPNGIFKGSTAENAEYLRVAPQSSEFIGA
T1 sequence (P00533 whole entry): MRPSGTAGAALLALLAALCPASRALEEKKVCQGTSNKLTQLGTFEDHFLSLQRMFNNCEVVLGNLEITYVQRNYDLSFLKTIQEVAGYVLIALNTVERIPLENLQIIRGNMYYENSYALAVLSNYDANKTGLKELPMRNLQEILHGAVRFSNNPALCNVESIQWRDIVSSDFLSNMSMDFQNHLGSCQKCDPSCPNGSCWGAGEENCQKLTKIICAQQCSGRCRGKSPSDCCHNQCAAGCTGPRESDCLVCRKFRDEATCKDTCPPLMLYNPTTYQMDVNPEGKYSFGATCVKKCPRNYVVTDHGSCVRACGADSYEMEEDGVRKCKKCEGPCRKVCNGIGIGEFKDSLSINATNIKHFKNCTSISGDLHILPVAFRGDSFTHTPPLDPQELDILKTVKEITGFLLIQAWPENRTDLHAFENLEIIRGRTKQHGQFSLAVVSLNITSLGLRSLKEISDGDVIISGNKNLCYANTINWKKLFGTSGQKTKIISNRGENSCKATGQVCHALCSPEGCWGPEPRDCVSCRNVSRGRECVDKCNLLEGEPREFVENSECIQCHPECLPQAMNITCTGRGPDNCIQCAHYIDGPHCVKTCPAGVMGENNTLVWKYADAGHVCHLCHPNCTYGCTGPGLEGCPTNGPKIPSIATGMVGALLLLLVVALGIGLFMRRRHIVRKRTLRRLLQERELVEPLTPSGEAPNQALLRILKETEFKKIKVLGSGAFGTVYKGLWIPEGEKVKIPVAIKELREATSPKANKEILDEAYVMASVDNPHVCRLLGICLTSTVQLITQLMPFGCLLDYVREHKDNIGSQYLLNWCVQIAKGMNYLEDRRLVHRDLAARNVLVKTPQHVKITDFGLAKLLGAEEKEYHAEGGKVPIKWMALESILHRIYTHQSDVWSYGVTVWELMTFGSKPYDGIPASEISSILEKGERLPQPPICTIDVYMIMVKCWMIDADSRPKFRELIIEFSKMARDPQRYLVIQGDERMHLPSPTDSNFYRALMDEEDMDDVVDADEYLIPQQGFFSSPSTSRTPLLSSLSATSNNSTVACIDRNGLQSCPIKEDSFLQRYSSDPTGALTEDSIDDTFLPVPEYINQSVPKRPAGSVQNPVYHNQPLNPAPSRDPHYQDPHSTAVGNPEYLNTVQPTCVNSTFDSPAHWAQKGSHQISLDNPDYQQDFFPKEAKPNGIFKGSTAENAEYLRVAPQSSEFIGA
T2 sequence (P00533 25-1210 T790M limits assumed): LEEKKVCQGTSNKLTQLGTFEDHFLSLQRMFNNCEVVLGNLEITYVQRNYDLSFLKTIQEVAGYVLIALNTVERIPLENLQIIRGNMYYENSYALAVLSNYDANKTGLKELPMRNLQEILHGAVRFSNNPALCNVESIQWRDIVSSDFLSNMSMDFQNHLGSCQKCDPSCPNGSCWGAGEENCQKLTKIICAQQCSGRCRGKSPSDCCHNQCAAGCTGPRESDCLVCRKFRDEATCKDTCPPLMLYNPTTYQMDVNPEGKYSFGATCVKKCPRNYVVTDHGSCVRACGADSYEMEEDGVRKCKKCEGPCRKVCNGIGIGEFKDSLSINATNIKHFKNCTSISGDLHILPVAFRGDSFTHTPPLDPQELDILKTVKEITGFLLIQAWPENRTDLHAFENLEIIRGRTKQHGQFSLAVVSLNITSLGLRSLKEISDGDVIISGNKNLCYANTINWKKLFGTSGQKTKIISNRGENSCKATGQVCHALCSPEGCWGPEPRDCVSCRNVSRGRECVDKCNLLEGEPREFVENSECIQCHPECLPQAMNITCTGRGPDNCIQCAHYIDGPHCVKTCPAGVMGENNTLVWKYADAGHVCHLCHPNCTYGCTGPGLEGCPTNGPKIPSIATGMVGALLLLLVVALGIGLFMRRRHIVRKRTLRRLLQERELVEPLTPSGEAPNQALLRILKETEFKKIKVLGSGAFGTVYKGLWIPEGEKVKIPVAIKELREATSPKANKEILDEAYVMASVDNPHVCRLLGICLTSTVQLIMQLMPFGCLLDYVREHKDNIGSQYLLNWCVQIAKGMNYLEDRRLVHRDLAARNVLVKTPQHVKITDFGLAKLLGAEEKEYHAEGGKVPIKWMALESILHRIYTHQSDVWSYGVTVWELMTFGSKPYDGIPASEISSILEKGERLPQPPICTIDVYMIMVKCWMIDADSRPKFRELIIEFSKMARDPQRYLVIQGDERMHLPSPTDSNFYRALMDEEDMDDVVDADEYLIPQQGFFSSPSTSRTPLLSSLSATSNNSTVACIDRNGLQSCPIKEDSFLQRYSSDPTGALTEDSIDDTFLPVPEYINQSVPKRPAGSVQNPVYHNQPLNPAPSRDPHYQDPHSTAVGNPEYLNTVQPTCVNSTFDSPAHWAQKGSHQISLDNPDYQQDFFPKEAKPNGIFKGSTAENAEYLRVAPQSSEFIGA
T3 sequence (P00533 25-1210 L858R limits assumed): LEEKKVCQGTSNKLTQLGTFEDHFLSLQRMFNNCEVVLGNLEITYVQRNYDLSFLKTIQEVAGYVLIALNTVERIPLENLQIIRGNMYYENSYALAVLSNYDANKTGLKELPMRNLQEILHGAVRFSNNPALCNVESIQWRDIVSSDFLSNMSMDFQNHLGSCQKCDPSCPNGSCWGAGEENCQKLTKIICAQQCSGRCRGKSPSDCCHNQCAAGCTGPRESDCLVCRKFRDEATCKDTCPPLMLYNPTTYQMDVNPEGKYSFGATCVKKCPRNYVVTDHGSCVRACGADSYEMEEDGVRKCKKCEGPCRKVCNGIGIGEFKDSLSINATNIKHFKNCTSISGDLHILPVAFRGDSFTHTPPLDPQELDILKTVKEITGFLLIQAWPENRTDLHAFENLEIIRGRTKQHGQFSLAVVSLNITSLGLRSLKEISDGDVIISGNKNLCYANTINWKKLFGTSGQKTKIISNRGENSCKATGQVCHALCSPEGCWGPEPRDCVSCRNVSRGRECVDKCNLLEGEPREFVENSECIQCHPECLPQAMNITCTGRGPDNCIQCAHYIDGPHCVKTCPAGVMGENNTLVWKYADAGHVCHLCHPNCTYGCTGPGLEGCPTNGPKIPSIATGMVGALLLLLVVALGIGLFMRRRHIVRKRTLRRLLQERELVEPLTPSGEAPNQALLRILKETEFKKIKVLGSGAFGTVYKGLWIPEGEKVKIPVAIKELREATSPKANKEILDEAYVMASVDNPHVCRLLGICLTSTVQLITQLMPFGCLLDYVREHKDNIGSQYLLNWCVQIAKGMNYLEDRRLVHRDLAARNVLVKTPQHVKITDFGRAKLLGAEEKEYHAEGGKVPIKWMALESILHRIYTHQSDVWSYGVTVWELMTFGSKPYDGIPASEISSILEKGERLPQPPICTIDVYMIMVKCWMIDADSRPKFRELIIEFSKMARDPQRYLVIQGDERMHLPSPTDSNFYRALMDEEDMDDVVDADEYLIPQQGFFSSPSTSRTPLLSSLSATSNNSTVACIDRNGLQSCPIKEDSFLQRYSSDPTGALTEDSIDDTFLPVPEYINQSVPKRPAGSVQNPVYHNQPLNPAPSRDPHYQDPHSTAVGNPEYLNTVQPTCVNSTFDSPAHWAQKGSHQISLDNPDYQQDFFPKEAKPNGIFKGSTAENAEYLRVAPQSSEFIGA

C=CC(=O)Nc1cccc(N2C(=O)N(c3ccccc3)Cc3cnc(Nc4ccc(N5CCN(C)CC5)cc4OC)nc32)c1
IC50 [1]: 0.3 nM
IC50 [2]: 0.51 nM
IC50 [3]: 0.46 nM
IC50 [4]: 0.93 nM
IC50 [5]: 0.98 nM
Activity [6]: Active
Activity [7]: Active
Activity [8]: Active
Activity [9]: Active
Activity [10]: Active
Activity [11]: Active
Activity [12]: Active
Activity [13]: Active
IC50 (A549): 2800 nM
IC50 [14]: 4020 nM
Activity (HCC827 [15]): Active
Activity (NCI-H1975 [16]): Active
inhibition (NCI-H1975 [17]): Dose-dependent effect
Activity [18]: Non-toxic
Activity (HCC827 [19]): Active
Activity (NCI-H1975 [20]): Active

C=CC(=O)Nc1cccc(N2C(=O)N(Cc3ccccc3)Cc3cnc(Nc4ccc(N5CCN(C)CC5)cc4OC)nc32)c1
IC50 [1]: 0.29 nM
IC50 [2]: 0.67 nM
IC50 [3]: 0.38 nM
IC50 [4]: 0.72 nM
IC50 [5]: 0.93 nM
Kd [21]: 1.2 nM
Kd [22]: 0.29 nM
Kd [23]: 1.3 nM
Kd [24]: 0.68 nM
Kd [25]: 0.3 nM
Activity [26]: Active
Activity [27]: Active
Activity [28]: Active
Activity [29]: Active
Activity [30]: Active
Activity [31]: Active
IC50 (A549): 2660 nM
IC50 [14]: 2390 nM
Activity (HCC827 [15]): Active
Activity (NCI-H1975 [16]): Active
inhibition (NCI-H1975 [17]): Dose-dependent effect
Activity [18]: Non-toxic
Activity (NCI-H1975 [32]): inactive
Activity (NCI-H1975 [33]): Active
mortality at 336 h [34]: < 5%
Activity (Mus musculus): < 5%
Activity (HCC827 [19]): Active
Activity (NCI-H1975 [20]): Active
